# Assay outcomes from PubChem.
# The entries come from a sample that favours hits as a whole.
# Lung fibro prol = blocks proliferation of human lung fibroblasts. AID 719. viability, % at 10 µM. LL 47 human lung fibroblast viability, ATP luminescence; hits give low values. 1.1% of 85,000 active;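 active = viability at or below 50% in the single dose screen; inactive = viability above 50%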;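 also: compound exposure lasted 72 h before the ATP readout; 100% = median luminescence of untreated cell-only wells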
#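 Material: Human LL 47 lung fibroblast cells | Input: 1,150 cells/well | Buffer or medium: IMEM plus 15% FBS | Compound dosing: 0.1% DMSO in all compound wells | Times: Overnight cell rest, 72 h compound treatment at 37 °C | Signal: CellTiter-Glo luminescence measuring cellular ATP | Measure: % viability versus median cells-only luminescence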
# HCT116 bCat-KO = beta-catenin-lacking colon tumor cell growth suppression; AID 818; HCT116 beta-catenin knockout viability, CellTiter-Glo, 60 h; hits give low values; 1.5% of 140,000 active; viability, % at 10 µM;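 active = viability at or under a set limit, the compound median less 4 SD, cut at about 6% in these data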;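 also: 0% = Hyamine 1622 control at 20 µM and 100% = untreated cell control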
# H69AR inhibit = blocks growth of human H69AR lung tumor cells. H69AR lung tumor viability, ATP luminescence, 72 h; hits give low values. viability, % at 10 µM. AID 598. 6% of 85,000 active;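 active = viability at or below 40%; inactive = viability above 40%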;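 also: multidrug resistant small cell line overexpressing MRP-1 efflux transporter; 100% = mean luminescence of untreated control wells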
# HUVEC prolif 384 = blocks proliferation of human endothelial cells; 1.1% of 86,000 active; viability, % at 10 µM (by protocol); HUVEC proliferation, CellTiter-Glo luminescence, 72 h; hits give low values;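 active = viability at or below 30%; inactive = viability above 30%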;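 also: 100% = median luminescence of DMSO-only cell control wells on each plate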
# HCT116 PTEN-null = suppresses growth of cells with PTEN deletion. HCT116 PTEN-null viability, CellTiter-Glo, 60 h; hits give low values. viability, % at 10 µM. 1.2% of 140,000 active;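 active = viability at or below a set limit, 4 SD under the median of all tested compounds, cut at about 3.7% in these data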;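 also: PTEN knockout HCT116 line with beta catenin targeted HCT116 as companion control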
# * marks the source's active call; other numbers are inactive results; . = no result given.
SMILES,Lung fibro prol,HCT116 bCat-KO,H69AR inhibit,HUVEC prolif 384,HCT116 PTEN-null
O=C(COc1ccccc1)n1nc(-c2ccc(Cl)cc2)nc1NCc1ccco1,74.1,44.9,11.9*,58.2,62.3
CN1CCN(Cc2cc(COCc3ccccc3)c3cccnc3c2O)CC1,2.8*,1.1*,1.8*,70.8,0.8*
Brc1cccc(-c2nnc(SCc3ccon3)n2-c2ccccc2)c1,94.8,81.5,69.2,93.8,75.0
S=c1[nH]nc(Cc2sc(-c3ccccc3)nc2-c2ccccc2)o1,108.8,98.0,88.5,76.4,90.8
COc1cc(C2C(C#N)=C(N)Oc3cc(O)ccc32)cc(OC)c1OC (stereo not drawn),47.2*,17.8,27.5*,53.5,17.4
N#CC1=C(N)Oc2cc(Nc3ccccc3)ccc2C1c1ccncc1 (stereo not drawn),99.0,17.4,14.2*,3.1*,21.6
COc1ccc(-c2cn(-c3ccccc3)c3[n+]2CCS3)cc1,.,41.7,.,.,40.7
CCOC(=O)N1CCC(n2c(=S)[nH]c3cc(OC)c(OC)cc3c2=O)CC1,103.7,94.8,33.8*,97.6,94.2
CC(=C\c1ccco1)/C=C(\C#N)C(=O)NCCc1c[nH]c2ccccc12,.,92.6,.,.,91.3
COc1ccc(Nc2ncc(C(=O)N3CCN(Cc4ccccc4)CC3)c3ccccc23)cc1,77.9,3.9*,62.3,52.3,3.4*
CCOC(=O)c1ccccc1NC(=O)c1ccc(N(C)S(C)(=O)=O)cc1,51.2,97.1,26.8*,40.8,108.4
Cc1c(CCC(=O)O)c(=O)oc2cc3occ(-c4ccc(F)cc4)c3cc12,90.7,95.6,102.4,104.4,90.5
N#CCCNc1c(Cl)cc(Cl)cc1C(=O)O,.,100.8,.,.,99.8
CC(=O)c1ccc(Sc2nnnn2-c2ccccc2)c([N+](=O)[O-])c1,.,5.7*,.,.,5.8
CCCSc1nsc(SCCC)c1C#N,93.9,96.9,93.9,90.1,100.9
CCC(c1nnnn1Cc1ccco1)N(CCc1ccccc1)Cc1cc2cc(C)ccc2[nH]c1=O (stereo not drawn),87.7,.,22.2*,75.9,.
CC(C)(C)NC(=O)C(=O)NNC(=O)COc1ccc(Br)cc1,.,87.3,.,.,91.7
COCc1[nH]nc2c1C(c1ccc(OC)c(OC)c1)C(C#N)=C(N)O2 (stereo not drawn),103.0,101.6,86.5,94.7,103.8
CCN(CC)S(=O)(=O)c1cc(C(=O)OCC(=O)NC(=O)c2cccn2C)ccc1C,.,98.6,.,.,97.1
O=C(Cn1nc(-c2ccccc2)c2ccccc2c1=O)Nc1ccc2c(c1)nc1n2CCOC1,102.0,91.6,29.4*,102.7,98.8
Cc1cc(C)nc(Sc2nc(Cl)nc(N(c3ccccc3)c3ccccc3)n2)n1,.,94.1,.,.,99.4
COc1ccccc1C(=O)N1CCN(c2cccc(Cl)c2)CC1,46.4*,11.3,58.4,50.3,12.3
C=COC(=O)CSc1nc(-c2cccs2)ccc1C#N,102.2,96.1,84.8,83.0,77.0
CN(C(=O)c1cc(-n2cnnc2)ccc1Cl)c1ccccc1,.,94.6,.,.,94.6
COCc1cc(C)nc(N2CCc3ccccc32)c1C#N,103.2,91.4,31.5*,96.2,79.5
SMILES,Lung fibro prol,HCT116 bCat-KO,H69AR inhibit,HUVEC prolif 384,HCT116 PTEN-null
S=C(NCCCN1CCOCC1)Nc1ccc(Cl)c(Cl)c1,.,88.7,.,.,89.1
O=C(CCCc1nc2ccccc2s1)Nc1nccs1,94.7,89.0,89.3,67.4,87.3
CCOc1ccc(/C=C/C(=O)c2ccccc2)cc1OC,.,8.8,.,.,7.4
COc1ccc(-c2nc(C#N)c(NCc3ccccc3Cl)o2)cc1OC,92.5,23.4,5.7*,58.7,6.2
CCCCCC(=O)NC(=S)Nc1ccc(N2CCOCC2)cc1,.,92.7,.,.,86.5
CCC(CC)C(=O)Nc1cccc(C(=O)c2ccccc2)c1,93.8,90.0,96.9,93.1,96.1
O=C(NCCc1c[nH]c2ccccc12)c1ccc(S(=O)(=O)NCc2ccco2)cc1,96.1,70.4,39.4*,70.4,73.6
CCCn1c(=O)c2ccccc2n2c(Sc3nnnn3-c3ccccc3)nnc12,97.4,53.5,33.2*,93.8,47.9
O=c1c2ccccc2n(Cc2ccc(Cl)cc2)c(=O)n1Cc1ccco1,89.1,69.9,70.0,62.7,72.0
O=C(CSc1nnc(Cc2cccs2)n1-c1ccccc1)NCc1ccc2c(c1)OCO2,.,90.2,97.1,103.4,95.8
CC(C)Cn1c(N)c(C(=O)COC(=O)c2ccc3ccccc3n2)c(=O)n(C)c1=O,93.5,74.8,80.7,94.7,83.9
COc1cc2cc(CN(Cc3ccc4c(c3)OCO4)C(=O)c3ccco3)c(=O)[nH]c2cc1OC,100.0,.,52.0,86.9,.
N#CC1=C(N)Oc2c(ccc3cccnc23)C1c1cccnc1 (stereo not drawn),.,4.5*,.,.,4.0
CC(OC(=O)c1nc(-c2ccccc2)n(-c2ccccc2)n1)C(=O)Nc1cc(Cl)cc(Cl)c1 (stereo not drawn),.,86.1,.,.,90.1
CCc1ccc2[nH]c(=O)c(CN(Cc3ccccc3)Cc3nnnn3Cc3ccco3)cc2c1,92.3,79.1,20.7*,82.3,62.3
CCOc1cccc(-c2nnc3sc(-c4cc(OC)c(OC)c(OC)c4)nn23)c1,58.4,33.0,19.3*,28.2*,27.0
C=C(C)CNC(=S)N/N=C(\C)c1ccc(Cl)s1,.,82.2,.,.,82.7
Cc1cccc(NC(=O)c2cccnc2)c1,85.5,91.6,100.2,98.8,91.4
NNC(=O)c1cc(Br)cs1,.,88.0,.,.,103.6
C=CCn1c(=NC(=O)c2ccc(S(=O)(=O)N3CCc4ccccc4C3)cc2)sc2cc(S(N)(=O)=O)ccc21,.,1.4*,.,.,1.7*
COc1ccc(C(CC(=O)c2ccc(O)cc2)S(=O)(=O)c2ccc(C)cc2)cc1 (stereo not drawn),.,6.0*,.,.,6.9
COc1ccc(C(=O)OC2CCN(c3ncc(C(F)(F)F)cc3Cl)CC2)cc1,.,3.4*,.,.,57.0
O=C1CC(c2ccsc2)c2cc3c(cc2N1)OCCO3 (stereo not drawn),91.9,61.6,26.8*,92.5,72.1
Cc1ccc(CSC2=Nc3ccccc3C3=NC(CC(=O)NCc4ccco4)C(=O)N23)cc1 (stereo not drawn),100.6,102.0,29.1*,78.9,94.9
Cc1oc(-c2ccccc2F)nc1CN1CCC(C(=O)NCc2ccco2)CC1,101.0,77.6,38.0*,101.5,88.6
CC(C)(C)C(=O)Cn1c(=N)n(Cc2ccccc2)c2ccccc21,91.1,83.1,38.4*,113.0,79.1
COC(=O)C1=CN(CC2CCCO2)C=C(C(=O)OC)C1c1ccsc1 (stereo not drawn),90.0,89.5,48.3,85.9,91.8
[O-][n+]1onc2c1CCc1nnccc1-2,101.2,65.2,63.3,105.3,80.3
O=c1ccc2cc(O)c(O)cc2o1,84.8,80.0,37.2*,70.3,76.7
